Jurkat viability: cytotoxicity toward Jurkat T cells, primary screen, cytotoxicity control, cell-based, Jurkat E6.1, 60K MLSMR library. Jurkat E6.1 viability, ATP luminescence, 48 h. inhibition, % at 4 µM. 56,000 tested, 1.2% active. AID 463, 2006;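 active means inhibition above the mean inhibition of all tested compounds plus 3 SD, cut at about 28% in these data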
5HT1a antag: human 5-HT1a receptor antagonists, primary screen, cell-based, CHO, Ga15 NFAT-bla reporter. 62,000 tested, 0.68% active. CHO 5-HT1a Ga15 NFAT-bla reporter, antagonist mode. 5-hydroxytryptamine receptor 1A (Homo sapiens), P08908. inhibition, % at 10 µM;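 active means inhibition above the mean of all tested compounds plus 3 SD, cut at about 43% in these data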;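 further: receptor stimulated by 5-CT agonist at 100 nM near EC80; beta-lactamase reporter measured by ratiometric fluorescence of a cleavable substrate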
5HT1a ag: human 5-HT1a receptor agonists, primary screen, cell-based, CHO, Ga15 NFAT-bla reporter | 65,000 tested, 0.56% active | AID 567, 2006 | 5-hydroxytryptamine receptor 1A (Homo sapiens), P08908 | CHO 5-HT1a Ga15 NFAT-bla reporter, FRET ratio; 0% basal, 100% maximal reference agonist | activation, % at 10 µM;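 active means activation above the screen-wide mean activation plus 3 SD, cut at about 19% in these data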
HTR1E agonist: 5-HT1E receptor agonists, primary screen, cell-based, HTS. 5-hydroxytryptamine receptor 1E (Homo sapiens), P28566. CHO 5-HT1E Ga15 NFAT-bla reporter, FRET; 0% DMSO wells, 100% control agonist wells. activation, % at 6 µM. 65,000 tested, 0.69% active. AID 574, 2007;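 active means activation above a set limit, the screen-wide mean activation plus 3 SD, cut at about 8.5% in these data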
Target sequence (P28566 whole entry, looked up): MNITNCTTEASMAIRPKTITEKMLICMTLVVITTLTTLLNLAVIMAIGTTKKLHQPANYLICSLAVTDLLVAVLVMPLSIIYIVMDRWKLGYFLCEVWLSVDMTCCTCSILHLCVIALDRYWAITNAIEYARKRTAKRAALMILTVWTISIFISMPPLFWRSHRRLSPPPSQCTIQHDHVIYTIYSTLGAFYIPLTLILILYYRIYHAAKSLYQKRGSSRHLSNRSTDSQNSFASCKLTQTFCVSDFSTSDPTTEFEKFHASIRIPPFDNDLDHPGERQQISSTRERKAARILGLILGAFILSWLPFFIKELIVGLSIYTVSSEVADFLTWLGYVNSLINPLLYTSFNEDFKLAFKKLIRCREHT
HTR1E antagonist: 5-HT1E receptor antagonists, primary screen, cell-based, HTS | 65,000 tested, 0.99% active | inhibition, % at 6 µM | CHO 5-HT1E Ga15 NFAT-bla reporter, FRET, antagonist;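 active means inhibition above a set limit, the mean inhibition across every tested compound plus 3 SD, cut at about 29% in these data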;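 further: signal is the 460 over 535 nm emission ratio of beta-lactamase substrate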
HEK293 NFkB inh: inhibitors of PMA/ionomycin-induced NF-kB reporter, primary screen, antigen receptor NF-kB inhibitor project, cell-based, HEK-293 luciferase reporter, luminescence | HEK-293 NF-kB luciferase reporter | inhibition, % at 3 µM | 62,000 tested, 0.21% active;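 active means inhibition above the mean of all tested compounds plus 3 SD, cut at about 40% in these data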
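Reagent: PMA plus ionomycin mix as NF-kB-activating stimulus. Assay system: NF-kB luciferase reporter HEK-293 cells. Technique: luminescence from luciferase substrate reagent. Incubation: 1 h compound pre-incubation, 16 h PMA/ionomycin at 37 °C. Benchmarks: DMSO only as uninhibited control, 10 µM reference inhibitor as full inhibition. Repeats: tested once.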
Hits are given with their value; 0 = inactive; - = no result shown. In the library only some 3.3% were active in any assay of this set; here they are far more common.

SMILES | Jurkat viability | 5HT1a antag | 5HT1a ag | HTR1E agonist | HTR1E antagonist | HEK293 NFkB inh
CCOC(=O)c1[nH]c(C)c(C(=O)Nc2cc(Cl)ccc2C)c1C | 88.3 | 0 | 0 | 0 | 44.0 | 0
c1ccc2nc3c(nc2c1)c1ccccc1n3CCN1CCOCC1 | 0 | 0 | 0 | 0 | 0 | 0
c1coc(-c2nnc3sc(C4CCCCC4)nn23)c1 | - | - | 0 | 0 | 0 | -
Cn1cccc1C(=O)Nc1nc(-c2ccccn2)cs1 | 0 | 0 | 0 | 0 | 0 | 0
CCCCCc1c(C)nc(N2CCOCC2)[nH]c1=O | 0 | 0 | 0 | 0 | 0 | 0
CN(Cc1ccccc1)C(=O)CSc1nnc(-c2ccco2)n1-c1ccccc1 | 0 | 0 | 0 | 0 | 0 | 0
CCN1CCN(c2ncc(C(=O)Nc3cc(Cl)ccc3OC)c3ccccc23)CC1 | 0 | 0 | 0 | 40 | 0 | 0
Cc1ccc(OCc2nc(C#N)c(N3CCN(Cc4ccccc4)CC3)o2)cc1 | 0 | 50 | 0 | 0 | 0 | 0
Cc1cc2nc(C3CCN(CC4COc5ccccc5O4)CC3)[nH]c2cc1C (configuration not stated) | 0 | 0 | 0 | 0 | 0 | 0
CC(c1nnc(SCC(=O)NC(=O)NCc2ccco2)n1-c1ccc(Cl)cc1)N(C)C (configuration not stated) | 0 | 0 | 0 | 0 | 0 | 0
CCc1nnc(NC(=O)c2ccc(S(=O)(=O)N(CC)Cc3ccccc3)cc2)o1 | 97.7 | 0 | 0 | 0 | 0 | 0
c1ccc(-c2nc(NC3CC3)nc(-n3ccnc3)n2)cc1 | 0 | 0 | 0 | 0 | 29.3 | 0
Clc1ccc(COn2nnc3ccccc32)c(Cl)c1 | 0 | 0 | 0 | 0 | 0 | 45
O=C(NC1CCCC1)C(c1cccs1)N(Cc1ccco1)C(=O)c1csnn1 (configuration not stated) | 0 | 0 | 0 | 0 | 0 | 0
CCc1ccc(CCC(=O)Nc2sc3c(c2C#N)CCCC3)o1 | 89 | 61 | 0 | 0 | 53 | 0
COCCCn1c(=N)c(C(=O)NCC2CCCO2)cc2c(=O)n3ccccc3nc21 (configuration not stated) | 0 | 0 | 21.1 | 0 | 0 | 0
CCOC(=O)c1[nH]c(C)c(C(=O)OCCN2C(=O)c3ccccc3C2=O)c1C | 0 | 0 | 0 | 0 | 37.4 | 0
CCOC(=O)C1CCN(C(=O)CCNC(=O)c2cc(OC)c(OC)c(OC)c2)CC1 | 0 | 0 | 0 | 0 | 0 | 0
CN1/C(=C\C(=O)c2ccco2)C(C)(C)c2ccccc21 | 0 | 0 | 0 | 0 | 0 | 0
CCOC(=O)c1c(COc2ccccc2)oc2ccc(O)cc12 | 45.3 | 0 | 0 | 0 | 0 | 0
O=C(CSc1n[nH]c(-c2ccccc2O)n1)N1CCCc2ccccc21 | 62 | 0 | 0 | 0 | 0 | 0
c1ccc(CCCNc2ncnc3nc[nH]c23)cc1 | 0 | 0 | 0 | 0 | 0 | 0
CCOC(=O)CNC(=O)CSc1nc2nc(C)c(Br)cc2[nH]1 | 0 | 0 | 0 | 0 | 0 | 0
CCOC(=O)c1c(CN2CCCCC2)oc2ccc(O)cc12 | 0 | 0 | 0 | 0 | 0 | 0
COc1cccc(Cn2nnc(C(=O)NCc3ccc(F)cc3)c2N)c1 | 0 | 0 | 0 | 0 | 32 | 0
SMILES | Jurkat viability | 5HT1a antag | 5HT1a ag | HTR1E agonist | HTR1E antagonist | HEK293 NFkB inh
CC(CN(C)Cc1ccccc1)OC(=O)c1ccc2c(c1)OCCO2 (configuration not stated) | - | 0 | 0 | 0 | 0 | 0
CCCN1C(=O)C(O)(C/C(C)=N/O)c2ccccc21 (configuration not stated) | 0 | 0 | 0 | 0 | 0 | 0
COC(=O)C1=C(N)Oc2cc(C)n(CC3CCCO3)c(=O)c2C1c1ccccc1OC (configuration not stated) | 0 | 0 | 0 | 0 | 0 | 0
CCOC(=O)N1CCN(C(=O)CSc2nnc(C3COc4ccccc4O3)o2)CC1 (configuration not stated) | 0 | 0 | 78 | 0 | 0 | 0
CS(=O)(=O)c1ncc(Cl)c(C(=O)Nc2ccc(N3CCOCC3)cc2)n1 | 62 | 81 | 0 | 0 | 82 | 0
c1ccc(Cn2nnnc2C(c2ccccc2)N2CCN(c3nc4ccccc4s3)CC2)cc1 (configuration not stated) | 0 | 0 | 0 | 0 | 0 | 0
CC(C)CC(C(=O)NCc1ccccn1)N1C(=O)c2ccccc2C1=O (configuration not stated) | 0 | 0 | 0 | 0 | 0 | 0
Cc1cc(N(C)C)c(C#N)c(NCc2ccccc2)n1 | 0 | 0 | 0 | 0 | 0 | 0
CCOC(=O)c1oc2ccccc2c1NC(=O)c1ccccc1OC | 0 | 49 | 0 | 0 | 47 | 0
O=C(c1cc(-c2ccco2)on1)N1CCN(C(c2ccccc2)c2ccccc2)CC1 | 0 | 43 | 0 | 0 | 0 | 0
CN(Cc1ccccc1)c1nc2c(c(=O)[nH]c(=O)n2C)n1CCOc1ccccc1 | 0 | 0 | 0 | 0 | 0 | 0
O=C(Nc1nccs1)c1ccc(S(=O)(=O)NCC2CCCCC2)cc1 | 37 | 0 | 0 | 0 | 0 | 0
Cc1cc(C)nc(SC2=CS(=O)(=O)c3ccccc32)n1 | 0 | 0 | 0 | 0 | 0 | 0
COc1ccccc1-c1cn(S(=O)(=O)c2ccc(F)cc2)nc1N | 0 | 0 | 0 | 0 | 0 | 0
COc1ccc(-c2nc(CSCC(=O)N3CCN(C(=O)c4ccco4)CC3)c(C)o2)cc1OC | 0 | 0 | 0 | 0 | 0 | 0
Cc1c(C(=O)N2CCOCC2)[nH]c2c1C(=O)CC(c1ccccc1Cl)C2 (configuration not stated) | 82 | 0 | 0 | 40 | 0 | 0
CCOC(=O)CSc1cc(=O)n(C)c2cc(Cl)ccc12 | 0 | 0 | 0 | 0 | 0 | 0
CCOc1cc(-c2cc(-c3ccc(N)cc3)nc(N)c2C#N)ccc1O | 0 | 0 | 0 | 0 | 30 | 0
O=C(NCc1cccs1)c1noc2c1CCCC2 | 68 | 0 | 0 | 0 | 0 | 0
COC(=O)C1C(=O)c2c([nH]c(C(=O)OC3CCCC3)c2C)CC1C (configuration not stated) | - | 0 | 0 | 0 | 0 | 0
COc1cccc(Cn2nnc(C(=O)NCc3ccccc3Cl)c2N)c1 | 0 | 0 | 0 | 0 | 0 | 0
Cc1ccc(C(=O)CCNc2ccc(F)c(Cl)c2)o1 | 83.0 | 0 | 0 | 0 | 0 | 0
COc1cccc(OCCn2c(C)c(/C=N/n3cnnc3)c3ccccc32)c1 | 0 | 0 | 0 | 0 | 43 | 0
